Consider 1 compound from ChEMBL document CHEMBL1275591, “Cellular pharmacodynamics of the novel biaryloxazolidinone radezolid: studies with infected phagocytic and nonphagocytic cells, using Staphylococcus aureus, Staphylococcus epidermidis, Listeria monocytogenes, and Legionella pneumophila” (Antimicrob Agents Chemother, 2010).

Data set [1] has as its system Staphylococcus epidermidis. The data set is described as follows: Bacteriostatic activity against Staphylococcus epidermidis infected in THP1 cells after 24 hrs. It is filed as functional, THP-1. In outline:
(§1)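 Bacteria were phagocytosed by human THP-1 macrophage-like cells, then exposed to a range of drug concentrations for a fixed time: 24 h for S. aureus, S. epidermidis and L. monocytogenes, 48 h for L. pneumophila. Change in CFU versus the initial inoculum was fitted with a sigmoidal curve to give Emin, Emax (relative maximal efficacy), EC50 and static concentration (Cs).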

Data set [2] has as its system THP-1. The data set is described as follows: Ratio of drug level for cellular to extracellular region of Staphylococcus aureus infected human THP-1 cells at 4 mg/liter after 24 hrs. Format: ADME, cell-based. The conditions noted are these: thp-1, 24 h. In outline: (§2)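 Cells were exposed to [14C]radezolid for 2 or 24 h. Cell-associated drug in lysates was measured by liquid scintillation counting (detection limit 0.003 mg/liter; linear 0.01–0.78 mg/liter). Content was normalised to cell protein (Lowry). It was converted to apparent cellular concentration at 5 μl per mg protein and expressed relative to the extracellular concentration.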

In data set [3] the test system is Staphylococcus aureus. The data set is described as follows: Antimicrobial activity against linezolid-susceptible Staphylococcus aureus ATCC 33591 infected in THP1 cells after 24 hrs. The following applies: ATCC 33591, THP-1, 24 h. Format: functional, organism-based. The procedure, abridged: as §1
For data set [4], the system named is Staphylococcus aureus. Nature of the data set: Antimicrobial activity against methicillin-resistant, vancomycin intermediate Staphylococcus aureus NRS18 after 24 hrs. Format: functional. The conditions noted are these: NRS18, 24 h.
The test system of data set [5] is Staphylococcus aureus. The data set is described as follows: Antimicrobial activity against linezolid-susceptible Staphylococcus aureus SA238 infected in THP-1 cells at pH 5.5 after 24 hrs. Format: functional, organism-based. The following applies: SA238, THP-1, 24 h.
Data set [6] deals with Staphylococcus aureus. Nature of the data set: Antimicrobial activity against methicillin-susceptible Staphylococcus aureus ATCC 25923 after 24 hrs. It is filed as functional. The following applies: ATCC 25923, 24 h.
Data set [7] deals with Staphylococcus aureus. Nature of the data set: Antimicrobial activity against linezolid resistant methicillin-susceptible Staphylococcus aureus SA040L after 24 hrs. Format: functional.
In data set [8] the test system is Staphylococcus aureus. Nature of the data set: Antimicrobial activity against Linezolid resistant hospital acquired methicillin-resistant Staphylococcus aureus SA238L after 24 hrs. It is filed as functional.
Data set [9] has as its system Staphylococcus aureus. The data set is described as follows: Antimicrobial activity against linezolid-susceptible Staphylococcus aureus ATCC 25923 infected in THP1 cells after 24 hrs. It is filed as functional, organism-based. The following applies: ATCC 25923, THP-1, 24 h. The procedure, abridged:
as §1

Data set [10] is described as follows: Ratio of drug level for cellular to extracellular region of Staphylococcus aureus infected rat fibroblast at 4 mg/liter after 24 hrs. Format: ADME, cell-based. In outline:
as §2

Data set [11] deals with Staphylococcus aureus. Nature of the data set: Antimicrobial activity against linezolid-susceptible Staphylococcus aureus SA238 after 24 hrs. Format: functional, organism-based. The following applies: SA238, 24 h.
Data set [12] has as its system Staphylococcus aureus. The data set is described as follows: Antimicrobial activity against linezolid-resistant Staphylococcus aureus SA238L infected in rat fibroblast cells assessed as log reduction in bacterial count after 24 hrs. It is filed as functional. The procedure, abridged: (§3)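 S. aureus was internalized by adherent nonphagocytic cells: Calu-3, HUVEC, keratinocytes on collagen-coated wells, osteoblasts, or rat embryo fibroblasts. Inoculum was 5 × 10^7 to 1 × 10^8 bacteria/ml with 2 h phagocytosis (HUVEC: 2 × 10^6/ml, 1 h). Cells were then exposed to graded drug concentrations for 24 h. CFU change versus the original inoculum was fitted sigmoidally for Emax and Cs.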

Data set [13] concerns Listeria monocytogenes. Nature of the data set: Antimicrobial activity against Listeria monocytogenes EGD after 24 hrs. Format: functional.
Data set [14] deals with Staphylococcus aureus. Nature of the data set: Antimicrobial activity against community acquired methicillin-resistant Staphylococcus aureus NRS384 after 24 hrs. It is filed as functional. The conditions noted are these: NRS384, 24 h.
The test system of data set [15] is Staphylococcus aureus. The data set is described as follows: Bacteriostatic activity against linezolid-susceptible Staphylococcus aureus SA238 infected in human osteoblasts cells after 24 hrs. Format: functional. The procedure, abridged: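 Adherent nonphagocytic cells were infected at 5 × 10^7 to 1 × 10^8 bacteria/ml with 2 h phagocytosis. Cells used: Calu-3 bronchial epithelium grown in uncoated flasks, neonatal foreskin keratinocytes on collagen-coated wells, primary human osteoblasts, and primary rat embryo fibroblasts. Antibiotic was then given over a concentration range for 24 h. Cs came from a sigmoidal fit of CFU change.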

Data set [16] concerns Staphylococcus aureus. The data set is described as follows: Antimicrobial activity against community acquired methicillin-resistant Staphylococcus aureus NRS192 after 24 hrs. It is filed as functional. The conditions noted are these: NRS192, 24 h.
In data set [17] the test system is Staphylococcus aureus. The data set is described as follows: Antimicrobial activity against linezolid-susceptible Staphylococcus aureus ATCC 33591 infected in THP1 cells assessed as log reduction in bacterial count after 24 hrs. Format: functional, THP-1. In outline: as §1
Data set [18] has as its system Staphylococcus aureus. The data set is described as follows: Antimicrobial activity against linezolid-susceptible Staphylococcus aureus SA238 infected in rat fibroblast cells assessed as log reduction in bacterial count after 24 hrs. Format: functional. In outline:
as §3

≈ marks a conversion by molar mass, not a printed value.

By EC50 is commonly meant the concentration needed to bring the measured effect to its halfway point. A high value points to lower potency in that assay. As usually defined, the MIC is the least concentration at which growth counts as inhibited. The low end stands for a more susceptible organism, the high end for a less susceptible organism. Consider `CC(=O)NC[C@H]1CN(c2ccc(-c3ccc(CNCc4cnn[nH]4)cc3)c(F)c2)C(=O)O1` [RADEZOLID], for which the Activity in data set [1] is 0.03 mg/L; in [15], 0.6 mg/L. Besides, the Ratio in [2] is 9.8; in [10], 10.9. Moreover, the EC50 in [3] worked out at 0.12 µg/mL (≈ 0.274 µM); in [5], 0.02 µg/mL (≈ 0.0456 µM); in [9], 0.24 µg/mL (≈ 0.547 µM); in data set [11], 0.16 µg/mL (≈ 0.365 µM). The MIC in [4] was found to be 0.25 µg/mL (≈ 0.57 µM); in data set [6], 0.25 µg/mL (≈ 0.57 µM); in [7], 2 µg/mL (≈ 4.56 µM); in data set [8], 2 µg/mL (≈ 4.56 µM); in data set [13], 0.03 µg/mL (≈ 0.0684 µM); in data set [14], 0.5 µg/mL (≈ 1.14 µM). In data set [16], this compound came in with an MIC of 0.5 µg/mL (≈ 1.14 µM). For the same compound, the log10cfu in data set [12] was 0.6; in [17] it was -0.56; in data set [18], 0.6.
